Like-named read-outs stand apart in the source and are kept apart here.
How the values were obtained:
Breast = assay: cells; type: cell-based; settings: Homo sapiens, 48 h, read-out: TGI Breast
full NCI 60 cell panel [1] = assay: NCI 60 five-concentration screen, panel mean; type: cell-based; settings: Homo sapiens, 48 h; for IC (TGI): read-out: TGI MG-MID; for GI50: read-out: GI50 MG-MID; for CC50: read-out: LC50 MG-MID
Leukemia = assay: cells; type: cell-based; settings: Homo sapiens, 48 h, read-out: TGI Leukemia
Melanoma = assay: NCI 60 five-concentration screen, melanoma subpanel; type: cell-based; settings: Homo sapiens, 48 h, read-out: TGI Melanoma
Nox4 in B1647 cells [2] = assay: Intracellular ROS level; type: cell-based, human; settings: 30 min treatment at 5 or 10 µM
Procedure, shortened: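 Human AML B1647 cells grown in IMDM with 5% human serum (37 °C, 5% CO₂) were treated 30 min with test compound in DMSO. Cells (1 × 10⁶/mL) were washed twice in PBS and loaded with 5 µM DCFH-DA for 20 min at 37 °C. Oxidized DCF fluorescence was read in a multiwell plate reader.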

Nox4 in B1647 cells [3] = assay: Intracellular ROS after Nox2 silencing in B1647 cells; type: cell-based, human; settings: siRNA against Nox2, 50 nM
Nox4 = Nox4 expression by Western blotting in B1647 cells; type: cell-based, human; settings: 24 h treatment; 10 µM
Procedure, shortened: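 B1647 cells were treated 24 h, then lysed 15 min on ice (1% Igepal, 150 mM NaCl, 50 mM Tris–HCl, 5 mM EDTA, protease inhibitors, orthovanadate, pH 8.0). 40 µg protein/lane ran on 10% SDS-PAGE and was transferred to nitrocellulose (100 V, 90 min). Blots were blocked in 5% milk in TBS/Tween, probed overnight at 4 °C with anti-Nox4 and anti-β-tubulin, then HRP secondaries, with luminol detection.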

Ovarian = assay: cells; type: cell-based; settings: Homo sapiens, 48 h, read-out: TGI Ovarian
Renal = assay: NCI 60 five-concentration screen, renal subpanel; type: cell-based; settings: Homo sapiens, 48 h, read-out: TGI Renal
NSCLC = assay: NCI 60 five-concentration screen, NSCLC subpanel; type: cell-based; settings: Homo sapiens, 48 h, read-out: TGI NSCLC
Colon = assay: NCI 60 five-concentration screen, colon subpanel; type: cell-based; settings: Homo sapiens, 48 h, read-out: TGI Colon
CNS = assay: cells; type: cell-based; settings: Homo sapiens, 48 h, read-out: TGI CNS
Prostate = assay: cells; type: cell-based; settings: Homo sapiens, 48 h, read-out: TGI Prostate
cells = assay: Cell cycle effect; type: cell-based; settings: data not presented
full NCI 60 cell panel [4] = assay: NCI 60 Cell One-Dose Screen; type: cell-based

Row | SMILES | IC (TGI) (Breast) [µM] | IC (TGI) (full NCI 60 cell panel [1]) [µM] | IC (TGI) (Leukemia) [µM] | IC (TGI) (Melanoma) [µM] | GI50 (full NCI 60 cell panel [1]) [µM] | IC (TGI) (Renal) [µM] | CC50 (full NCI 60 cell panel [1]) [µM] | IC (TGI) (Colon) [µM] | IC (TGI) (CNS) [µM] | further results
1 | COc1ccc(OC)c2c1NC(=O)/C2=C\c1cc(OC)c(OC)c(OC)c1 [Compound 3] | 19 | 19.5 |  |  |  |  |  |  |  | 
2 | COc1cc(/C=C2\C(=O)Nc3ccc(Br)cc32)cc(OC)c1OC [Compound 5] |  | 67.6 | 49 | 76 | 7.9 |  |  |  |  | ROS generation (Nox4 in B1647 cells [2]): partially inhibited; ROS production in Nox2 silenced cells vs scrambled cells (Nox4 in B1647 cells [3]): inhibited ROS production to the same extent; Nox4 expression (Nox4): downregulate Nox4 expression
3 | COc1cc(/C=C2\C(=O)Nc3ccc(N(C)C)cc32)cc(OC)c1OC [Compound 6] |  | 32.4 | 9.3 |  | 2.8 | 49 | 89.1 |  |  | IC (TGI) (Ovarian): 32.4 µM
4 | COc1cc(/C=C2/C(=O)Nc3cc(C)c(O)cc32)cc(OC)c1OC [Compound 7] |  | 20.9 | 8.7 |  | 4.3 |  | 69.2 |  |  | ROS generation (Nox4 in B1647 cells [2]): partially inhibited; ROS production in Nox2 silenced cells vs scrambled cells (Nox4 in B1647 cells [3]): inhibited ROS production to the same extent; Nox4 expression (Nox4): downregulate Nox4 expression
5 | COc1cc(/C=C2\C(=O)Nc3cc(Cl)ccc32)cc(OC)c1OC [Compound 8] | 4.1 | 5.4 | 3.6 | 6.8 | 1.3 | 4.9 | 24 | 5.4 | 5 | IC (TGI) (NSCLC): 8.3 µM; IC (TGI) (Ovarian): 5.4 µM; IC (TGI) (Prostate): 5.4 µM; proportion of cells in G2/M (cells): increased proportion of cells in G2/M
6 | COc1cc(/C=C2\C(=O)Nc3cc(OC(F)(F)F)ccc32)cc(OC)c1OC [Compound 9] | 8.7 | 12.3 |  |  | 2.7 |  |  |  | 7.4 | 
7 | COc1cc(/C=C2/C(=O)N(C)c3ccc(O)cc32)cc(OC)c1OC [Compound 10] |  | 17.4 | 8.3 |  | 4.4 |  |  |  | 17.4 | IC (TGI) (Prostate): 6.3 µM
8 | COc1ccc2c(c1)/C(=C\c1cc(OC)c(OC)c(OC)c1)C(=O)N2C [Compound 11] | 21.9 | 21.9 | 7.6 | 21.9 |  | 24 | 89.1 |  |  | 
9 | COc1cc(/C=C2\C(=O)N(C)c3ccc(Cl)cc32)cc(OC)c1OC [Compound 12] |  | 21.4 |  | 21.4 | 4.5 | 24 |  |  |  | 
10 | COc1cc(/C=C2\C(=O)N(Cc3ccc(Cl)cc3)c3ccccc32)cc(OC)c1OC [Compound 13] |  | 10.7 | 4.9 | 8.9 | 2.6 | 10.7 | 41.7 | 5.9 |  | IC (TGI) (Prostate): 7.6 µM
11 | COc1ccc(CN2C(=O)/C(=C\c3cc(OC)c(OC)c(OC)c3)c3ccccc32)cc1 [Compound 14] |  | 9.3 |  | 4.5 | 2.1 | 9.1 | 35.5 | 3.6 |  | IC (TGI) (NSCLC): 9.3 µM
12 | COc1ccc(CN2C(=O)/C(=C/c3cc(OC)c(OC)c(OC)c3)c3cc(OC)ccc32)cc1 [Compound 15] |  | 8.9 |  | 5.7 |  | 8.9 | 34.7 | 3.8 | 7.4 | IC (TGI) (Ovarian): 8.9 µM
13 | COc1ccc2c(c1)C(=Nc1cc(OC)c(OC)c(OC)c1)C(=O)N2 [Compound 18] |  |  |  |  |  |  |  |  |  | cytotoxic activity in the preliminary one-dose test (full NCI 60 cell panel [4]): lack of cytotoxic activity
14 | COc1cc(/N=C2\C(=O)N(Cc3ccccc3)c3ccccc32)cc(OC)c1OC [Compound 19] |  |  |  |  |  |  |  |  |  | growth inhibition in the one-dose screen (full NCI 60 cell panel [4]; RXF 393, CCRF-CEM, RPMI-8226 and HOP-92 cells, 10^−5 M, data not shown): growth inhibition; cytotoxic activity in the preliminary one-dose test (full NCI 60 cell panel [4]; single concentration 10^−5 M, 48 h incubation): lack of cytotoxic activity
15 | CC[C@]1(O)C[C@H]2CN(CCc3c([nH]c4ccccc34)[C@@](C(=O)OC)(c3cc4c(cc3OC)N(C=O)[C@H]3[C@@](O)(C(=O)OC)[C@H](OC(C)=O)[C@]5(CC)C=CCN6CC[C@]43[C@@H]65)C2)C1 [Vincristine, reference compound] | 7.9 | 10 | 15.8 | 7.9 |  | 19.9 |  | 4 | 6.3 | IC (TGI) (NSCLC): 15.8 µM; IC (TGI) (Ovarian): 19.9 µM; IC (TGI) (Prostate): 6.3 µM

— publication PMC3712647 (European journal of medicinal chemistry, 2013)
